“And” between values parts separate entries of the source, which are not always exact repeats. Identical values can stand only once. Hit rate of the full screen: of about 360,000 compounds, about 200 (0.056%) were called active. Shown is part of a subset that was picked to be rich in actives. A number with no mark means an inactive call.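 Rule for the calls: active = mean normalized replicate activation at least 10% and every replicate at or above 10%; inconclusive = only one of the two criteria met; inactive = mean below 10% and not all replicates reach 10%.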

The assay in a line: activators of inactive X chromosome reactivation, primary screen, imaging, XiGFP fibroblasts, GFP high-content imaging, set 2 (AID 743238).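 Note: 0% = median of on-plate neutral control wells and 100% = ellipticine 6 µM median.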 The settings on record: XiGFP mouse fibroblasts, % GFP-positive cells imaging, 3 d; at 7.58 µM; active compounds read high; cells co-treated with 5-aza-dC sensitizer; scaled so ellipticine positive control = 100%. The essentials: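 System: SV40-immortalized XiGFP fibroblast cells, line 68-5-11 / Incubation: 3-day compound exposure, then 15 min fixation at room temperature / Compound: single concentration per compound, delivered by pin transfer / Buffer or medium: DMEM plus 5-aza-dC sensitizer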
On to `COc1ccc(S(=O)(=O)Nc2cccc3c2O[C@H](CN(C)C(=O)Nc2cccc4ccccc24)[C@H](C)CN([C@@H](C)CO)C3=O)cc1`, for which the activation was -0.983%. The result for `CNC[C@@H]1Oc2ccc(NC(=O)C3CCCCC3)cc2C(=O)N([C@@H](C)CO)C[C@H]1C` reads -1.11%; that for `C[C@@H]1CC=CC[C@@H](c2ccccc2)NC(=O)[C@@H](Cc2ccccc2)N(C)C(=O)c2ccccc2O1` (mixture of isomers), 0.0795%; that for `O=C(CC1CC1)N1[C@@H](CO)[C@H](c2ccccc2)C12CN(Cc1cccnc1)C2`, 0.0215%. On to `CN1C(=O)c2cc(NC(=O)c3ccc(Cl)cc3)ccc2OC[C@H]2O[C@H](CC(=O)O)CC[C@H]21`, for which the activation is 0.521%. For `COc1ccc(S(=O)(=O)N(C)C[C@@H]2Oc3ccc(NC(=O)CCN4CCOCC4)cc3CC(=O)N([C@@H](C)CO)C[C@@H]2C)cc1`, the activation was -1.18%.

For `COc1ccc(NC(=O)Nc2ccc3c(c2)C(=O)N([C@@H](C)CO)C[C@@H](C)[C@@H](CN(C)C(=O)CCCN(C)C)OCCCC[C@@H](C)O3)cc1`, the activation was 0.0725%. Turning to `C/C=C/c1ccc2c(c1)O[C@H](CN(C)C(=O)Cc1cccnc1)[C@@H](C)CN([C@H](C)CO)S2(=O)=O`, the activation is 0.77%. Regarding `O=C([C@@H]1[C@@H](CO)[C@@H]2Cn3c(ccc(C4=CCCC4)c3=O)[C@H]1N2C(=O)c1ccncc1)N1CCCCC1`, the activation is 0.116%. The value for `O=C(C[C@H]1C[C@H]2c3cc(NC(=O)Nc4ccc(C(F)(F)F)cc4)ccc3O[C@H]2[C@@H](CO)O1)NCc1cccnc1` was 0.387%; that for `O=C(C[C@@H]1C[C@H]2c3cc(NC(=O)NC4CCCC4)ccc3O[C@H]2[C@H](CO)O1)NCc1cc(F)ccc1F` was 0.0125%. As for `O=C(c1ccccn1)N1CC2(C1)[C@@H](c1ccccc1)[C@@H](CO)N2C(=O)C1CCCCC1`, the activation was -0.0175%. The value for `CCC(=O)Nc1ccc2c(c1)C(=O)N(C)C[C@H](OC)[C@H](C)CN(C(=O)c1ccccc1F)[C@@H](C)CO2` was 0.375%. The value for `Cc1cccc2cc3c(N)c(C(=O)N4CCCc5ccccc54)sc3nc12` was 39.9% (active); that for `Cc1ccc(S(=O)(=O)Nc2ccc3c(c2)C(=O)N(C)[C@@H]2CC[C@@H](CC(=O)O)O[C@H]2CO3)cc1` was 0.151%; that for `C/C=C/c1ccc([C@H]2[C@@H](CO)N3CCCCN(C(=O)c4ccc(F)cc4)C[C@@H]23)cc1` was 0.11%.

Turning to `CCC(=O)N1CC2(CCN(Cc3ccc(Cl)cc3)CC2)c2c(n(C)c3cc(OC)ccc23)[C@@H]1CO`, the activation is 0.134%. As to `O=C(NC1Cc2ccccc2C1)[C@H]1[C@H](CO)[C@H]2Cn3c(ccc(C4=CCCCC4)c3=O)[C@H]2N1CC1CC1`, the activation is 0.397%. Take `CC(C)NC(=O)N(C)C[C@@H]1Oc2ncc(C#CC3CC3)cc2C(=O)N([C@@H](C)CO)C[C@H]1C`: the activation was -0.634%. `O=C(C[C@@H]1CC[C@H]2[C@@H](COC[C@@H](O)CN2CC2CC2)O1)NCc1ccc(Cl)cc1`: the activation was 0.122%. The value for `Cc1ccccc1-c1ccc([C@H]2[C@@H](CO)N3C(=O)CN(C(=O)c4cccnc4)C[C@@H]23)cc1` was 0.209%; that for `CN(C)CCCNC(=O)C[C@@H]1C=C[C@H](NC(=O)c2ccccc2F)[C@H](CO)O1` was -0.107%.

With `CN1C(=O)c2cc(NC(=O)c3cccc(F)c3)ccc2OC[C@@H]2O[C@@H](CC(=O)NCC3CCCCC3)CC[C@H]21`, the activation was -0.045% and -0.023%.

For `Cc1noc(C)c1NC(=O)Nc1ccc2c(c1)C(=O)N([C@H](C)CO)C[C@H](C)[C@H](CN(C)S(=O)(=O)c1cccs1)O2`, the activation is 0.0715%. The value for `Cc1noc(C)c1NC(=O)N[C@@H]1C=C[C@@H](CC(=O)Nc2ccccc2)O[C@H]1CO` was 0.193%; that for `CO[C@@H]1CN(C)C(=O)c2cc(NC(=O)NC3CCCC3)ccc2OC[C@H](C)NC[C@H]1C` was 0.41%; that for `CSc1nnc(SCc2nc3sc(C(=O)O)c(C)c3c(=O)[nH]2)s1` was 0.212%.

Take `C[C@H]1CN([C@@H](C)CO)C(=O)c2cccc(NS(=O)(=O)c3ccc(F)cc3)c2O[C@@H]1CN(C)C`: the activation was -0.0195%. The value for `N#CC1(Nc2ccc(-c3ccc(Cl)cc3)cc2)CCCC1` was -0.0155%; that for `COc1ccc(S(=O)(=O)N(C)C[C@@H]2Oc3ccc(NC(=O)Cc4ccccc4)cc3CC(=O)N([C@@H](C)CO)C[C@H]2C)cc1` was -0.0685%; that for `C/C=C/c1ccc([C@@H]2[C@H](CO)N(CC3CCOCC3)C23CN(S(=O)(=O)CC)C3)cc1` was 0.064%.

On to `C[C@@H]1CCCCO[C@H](CN(C)S(C)(=O)=O)[C@@H](C)CN([C@@H](C)CO)C(=O)c2cc(NC(=O)CCC(F)(F)F)ccc2O1`, for which the activation was 0.0715%. As for `C[C@@H](NC(=O)C[C@@H]1C[C@@H]2c3cc(NC(=O)c4cccnc4)ccc3O[C@@H]2[C@H](CO)O1)c1ccccc1`, the activation was -0.0445%. The value for `C[C@@H]1CN([C@H](C)CO)C(=O)c2cc(-c3ccccc3F)cnc2O[C@H]1CN(C)C(=O)CN(C)C` was 3.17%; that for `O=C(C[C@@H]1C=C[C@H](NC(=O)C2CCC2)[C@@H](CO)O1)NCC1CC1` was 0.225%.

For the compound `O=C(c1cccc(F)c1)N1CC[C@@H]2[C@H](CO)Nc3ccc(C#Cc4ccccc4)cc3[C@@H]21`, the activation is 0.0425%. For the compound `CN1CCN(C(=O)C[C@H]2CC[C@H]3[C@@H](COC[C@H](O)CN3CC3CCCC3)O2)CC1`, the activation is 0.0235%. The result for `CS(=O)(=O)N1[C@H](C#N)[C@H](c2ccccc2-c2ccc(F)cc2)[C@@H]1CO` reads 0.0935%; that for `CC(C)NC(=O)N1[C@H](C#N)[C@@H](c2ccc(-c3ccc(F)cc3)cc2)[C@H]1CO`, 0.054%. For `CO[C@H]1CN(C)C(=O)c2cc(NS(C)(=O)=O)ccc2OC[C@@H](C)N(C)C[C@@H]1C`, the activation is -0.465%.

Turning to `C/C=C/c1ccccc1[C@H]1[C@@H](C#N)N(c2nc(CC)cs2)[C@@H]1CO`, the activation was -0.0085%. With `C[C@@H](O)C#Cc1ccc([C@@H]2[C@@H](CO)N3CCCCN(C(=O)c4ccc(F)cc4)C[C@@H]23)cc1`, the activation was 0.907%. For the compound `CO[C@@H]1CN(C)C(=O)c2cc(NC(=O)c3cccc(F)c3)ccc2OC[C@H](C)N(C)C[C@@H]1C`, the activation was -0.118%. With `C[C@@H]1CN([C@@H](C)CO)C(=O)CCCn2cc(nn2)CO[C@@H]1CN(C)S(=O)(=O)c1cccc(F)c1`, the activation is -0.223%. The value for `Cc1ccc(S(=O)(=O)N(C)C[C@@H]2Oc3c(NC(=O)Nc4c(C)noc4C)cccc3C(=O)N([C@@H](C)CO)C[C@@H]2C)cc1` was -0.145%; that for `CCCC#Cc1ccc([C@H]2[C@H]3CN(C(=O)Nc4cc(F)ccc4F)CC(=O)N3[C@H]2CO)cc1` was 0.26%; that for `COc1cccc(CNC(=O)C[C@@H]2CC[C@H]3[C@@H](COc4ccc(NC(=O)c5cccs5)cc4C(=O)N3C)O2)c1` was -0.028%. Regarding `C[C@H]1CN([C@@H](C)CO)C(=O)c2cc(C3=CCCC3)cnc2O[C@H]1CN(C)Cc1ccccc1C(=O)O`, the activation is -0.072%. The value for `CCCC#Cc1cnc2c(c1)C(=O)N([C@H](C)CO)C[C@H](C)[C@@H](CN(C)C(=O)c1cccnc1)O2` was -0.912%; that for `Cc1ccc(S(=O)(=O)N2C[C@H](O)COC[C@@H]3O[C@H](CC(=O)N[C@H]4CCN(Cc5ccccc5)C4)CC[C@H]32)cc1` was 0.108%; that for `CC(C)(C)n1nc2c(c1NC(=O)c1cc3ccccc3o1)CSC2` was 0%. As for `O=C1C(Cl)=C(Oc2ccccc2)C(=O)c2ccccc21`, the activation was 19.2% (active). On to `CCCNC(=O)C[C@H]1C[C@@H]2c3cc(NC(=O)COC)ccc3O[C@@H]2[C@@H](CO)O1`, for which the activation was -0.017%.

In the case of `CCC(=O)N1CC(=O)N2[C@@H](CO)[C@@H](c3ccc(C#CC4CCCC4)cc3)[C@@H]2C1`, the activation is -0.0225%. The value for `O=C(Nc1ccccc1F)N[C@@H]1CC[C@H](CCNC(=O)C2CC2)O[C@@H]1CO` was 0.587%; that for `C[C@@H]1CCCCO[C@@H](CN(C)Cc2ccc(C(=O)Nc3ccccc3N)cc2)[C@H](C)CN([C@H](C)CO)C(=O)c2cc(N(C)C)ccc2O1` was 2.13%; that for `C=C(C)C[C@H]1CCn2cc(nn2)COCCNC1=O` was 0.348%. Take `CO[C@H]1CN(C)C(=O)c2ccc(NC(=O)C3CCC3)cc2OC[C@H](C)NC[C@@H]1C`: the activation is 0.146%. Consider `C[C@@H]1CN([C@H](C)CO)C(=O)c2cccc(NS(=O)(=O)c3ccc(Cl)cc3)c2O[C@@H]1CN(C)CC1CC1`, for which the activation was 0.281%. The result for `C[C@@H]1CN([C@@H](C)CO)C(=O)c2cc(NC(=O)Nc3cccc4ccccc34)ccc2O[C@H]1CN(C)Cc1ccc(Oc2ccccc2)cc1` reads 0.262%; that for `Nc1c(C(=O)c2cccs2)sc2nsc(SCCN3CCCCC3)c12`, 114% (active). The result for `CCS(=O)(=O)N1CC2(CN(C(=O)c3ccc(F)cc3)[C@@H](CO)c3c2c2ccc(OC)cc2n3C)C1` reads 0.267%; that for `O=C(C[C@@H]1CC[C@@H]2[C@H](COC[C@H](O)CN2C(=O)C2CC2)O1)NCc1ccncc1`, 0.085%.

The values above are taken from PubChem BioAssay AID743238 (Broad Institute, 2013).
